Data reported in ChEMBL document CHEMBL1221323, “Iodination of verapamil for a stronger induction of death, through GSH efflux, of cancer cells overexpressing MRP1” (Bioorg Med Chem, 2010).
Blank lines part the entries; values can stand above or below the compound they belong to.

Tests used:
[1] = molecular target: T1, Multidrug resistance-associated protein 1 (Homo sapiens, UniProt P33527); experiment: Inhibition of MRP1 expressed in hamster BHK21 cells assessed as reduction of GSH efflux at 5 uM after up to 120 mins; format: cell-based; settings: bhk-21, 2 h
T1 sequence (P33527 whole entry): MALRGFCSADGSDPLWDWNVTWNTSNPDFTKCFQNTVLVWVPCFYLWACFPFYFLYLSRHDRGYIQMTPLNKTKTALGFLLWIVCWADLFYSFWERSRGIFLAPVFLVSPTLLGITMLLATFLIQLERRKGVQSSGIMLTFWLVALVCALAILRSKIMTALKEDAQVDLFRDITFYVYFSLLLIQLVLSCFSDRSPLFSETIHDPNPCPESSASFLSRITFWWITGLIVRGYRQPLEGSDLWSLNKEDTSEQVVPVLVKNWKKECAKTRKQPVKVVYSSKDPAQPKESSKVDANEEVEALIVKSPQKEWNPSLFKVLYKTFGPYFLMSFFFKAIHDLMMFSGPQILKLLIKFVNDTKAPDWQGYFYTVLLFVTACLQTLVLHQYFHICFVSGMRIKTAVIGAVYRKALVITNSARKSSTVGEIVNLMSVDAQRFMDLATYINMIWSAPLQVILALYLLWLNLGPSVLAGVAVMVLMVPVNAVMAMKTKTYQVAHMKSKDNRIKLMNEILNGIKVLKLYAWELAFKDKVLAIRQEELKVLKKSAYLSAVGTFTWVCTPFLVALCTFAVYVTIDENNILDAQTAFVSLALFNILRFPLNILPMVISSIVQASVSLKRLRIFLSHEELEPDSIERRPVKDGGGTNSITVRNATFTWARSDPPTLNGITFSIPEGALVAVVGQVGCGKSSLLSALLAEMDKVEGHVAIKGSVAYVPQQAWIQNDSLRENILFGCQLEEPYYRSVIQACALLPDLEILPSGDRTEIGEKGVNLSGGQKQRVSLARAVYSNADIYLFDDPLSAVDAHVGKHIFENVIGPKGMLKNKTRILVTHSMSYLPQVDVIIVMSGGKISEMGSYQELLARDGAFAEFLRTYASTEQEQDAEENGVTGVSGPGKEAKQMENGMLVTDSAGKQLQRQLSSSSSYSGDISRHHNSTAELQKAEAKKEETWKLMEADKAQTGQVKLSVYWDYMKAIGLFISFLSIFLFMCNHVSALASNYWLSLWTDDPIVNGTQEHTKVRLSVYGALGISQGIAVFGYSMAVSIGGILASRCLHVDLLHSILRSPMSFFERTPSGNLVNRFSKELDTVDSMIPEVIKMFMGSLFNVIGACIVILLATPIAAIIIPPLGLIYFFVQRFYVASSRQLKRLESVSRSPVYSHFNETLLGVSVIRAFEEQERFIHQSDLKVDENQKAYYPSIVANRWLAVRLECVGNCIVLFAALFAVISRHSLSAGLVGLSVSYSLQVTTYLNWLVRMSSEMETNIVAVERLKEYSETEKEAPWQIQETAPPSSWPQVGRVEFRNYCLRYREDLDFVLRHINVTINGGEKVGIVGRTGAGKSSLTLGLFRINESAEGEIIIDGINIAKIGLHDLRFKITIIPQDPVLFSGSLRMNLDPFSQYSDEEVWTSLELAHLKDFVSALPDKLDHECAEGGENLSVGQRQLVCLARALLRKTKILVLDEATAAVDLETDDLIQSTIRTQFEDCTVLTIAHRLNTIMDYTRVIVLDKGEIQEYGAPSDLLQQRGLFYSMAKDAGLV
In short: (§1)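 Cells from the MRP1-transfected BHK-21 line (kept under methotrexate) were seeded at 1.0 × 10⁵/well, grown 17 h, then given 5 µM compound (DMSO ≤0.5%) for 10–120 min. Cells were washed in cold PBS and lysed in 0.1% Triton X-100. Total glutathione was measured by DTNB/NADPH/GSH reductase recycling (A412 kinetic, 2 min) and normalized to Bradford protein. Residual GSH is expressed as % of untreated cells; time to 50% loss is reported; triplicates.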

BHK-21 [2] = experiment: Cytotoxicity against hamster BHK21 cells after 96 hrs by MTT assay; format: functional, cell-based; settings: Mesocricetus auratus, BHK-21, 96 h
In short: (§2)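 Cells plated at 1.0 × 10⁴/well and grown 17 h, then exposed to compound diluted in complete medium (0.5% DMSO) for 96 h at 37 °C, 5% CO₂. MTT at 0.5 mg/mL added for 4 h, dye removed, formazan dissolved in isopropanol, absorbance read at 570 nm. IC50 taken from sigmoidal fits of triplicate dose–response curves.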

BHK-21 [3] = experiment: Cytotoxicity against hamster BHK21 cells expressing MRP1 after 96 hrs by MTT assay; format: functional, cell-based; settings: Mesocricetus auratus, BHK-21, 96 h; in short: as §2
[4] = molecular target: T1, Multidrug resistance-associated protein 1; experiment: Inhibition of MRP1 expressed in hamster BHK21 cells assessed as reduction of GSH efflux at 5 uM after up to 50 to 60 mins; format: cell-based; settings: bhk-21, 5 µM; in short: as §1

inhibition (INH) [1]: Not Active
SMILES: COc1ccc(C(C#N)(CCCN(C)CCc2cc(I)c(OC)c(I)c2)C(C)C)cc1OC (configuration not stated)
IC50 (BHK-21 [2]): 8.9 µM
IC50 (BHK-21 [3]): 1.7 µM

SMILES: COc1ccc(C(C#N)(CCCNCCc2cc(I)c(O)c(I)c2)C(C)C)cc1OC (configuration not stated)
IC50 (BHK-21 [2]): 13.8 µM
IC50 (BHK-21 [3]): 1.96 µM

SMILES: COc1ccc(C(C#N)(CCCN(C)CCc2ccc(O)cc2)C(C)C)cc1OC (configuration not stated)
IC50 (BHK-21 [2]): 55.9 µM
IC50 (BHK-21 [3]): 11.7 µM

SMILES: COc1ccc(C(C#N)(CCCN(C)CCc2ccc(O)c(I)c2)C(C)C)cc1OC (configuration not stated)
IC50 (BHK-21 [2]): 32.8 µM
IC50 (BHK-21 [3]): 8.6 µM

SMILES: COc1ccc(CCN(C)CCCC(C#N)(c2ccc(OC)c(OC)c2)C(C)C)cc1OC (configuration not stated) [VERAPAMIL]
IC50 (BHK-21 [2]): ≥ 100 µM
IC50 (BHK-21 [3]): 10.6 µM

SMILES: COc1ccc(C(C#N)(CCCNCCc2ccc(O)c(I)c2)C(C)C)cc1OC (configuration not stated)
IC50 (BHK-21 [2]): 14.2 µM
IC50 (BHK-21 [3]): 0.78 µM

inhibition (INH) [1]: Not Active
SMILES: COc1ccc(CCN(C)CCCC(C#N)(c2ccc(OC)c(OC)c2)C(C)C)cc1I (configuration not stated)
IC50 (BHK-21 [2]): 13 µM
IC50 (BHK-21 [3]): 4.7 µM

SMILES: COc1ccc(C(C#N)(CCCN(C)CCc2cc(I)c(O)c(I)c2)C(C)C)cc1OC (configuration not stated)
IC50 (BHK-21 [2]): 54.7 µM
IC50 (BHK-21 [3]): 1.1 µM

inhibition (INH) [4]: Not Active
SMILES: COc1ccc(C(C#N)(CCCN(C)CCCc2ccc(O)cc2)C(C)C)cc1OC (configuration not stated)
IC50 (BHK-21 [2]): ≥ 100 µM
IC50 (BHK-21 [3]): 20.9 µM

inhibition (INH) [4]: Not Active
SMILES: COc1ccc(C(C#N)(CCCN(C)Cc2ccc(O)cc2)C(C)C)cc1OC (configuration not stated)
IC50 (BHK-21 [2]): 28.5 µM
IC50 (BHK-21 [3]): 6.6 µM

SMILES: COc1ccc(C(C#N)(CCCN(C)Cc2ccc(O)c(I)c2)C(C)C)cc1OC (configuration not stated)
IC50 (BHK-21 [2]): 14.1 µM
IC50 (BHK-21 [3]): 13 µM

SMILES: COc1ccc(C(C#N)(CCCN(C)CCCc2ccc(O)c(I)c2)C(C)C)cc1OC (configuration not stated)
IC50 (BHK-21 [2]): 9.4 µM
IC50 (BHK-21 [3]): 9.3 µM

SMILES: COc1ccc(C(C#N)(CCCN(C)Cc2cc(I)c(O)c(I)c2)C(C)C)cc1OC (configuration not stated)
IC50 (BHK-21 [2]): 27.4 µM
IC50 (BHK-21 [3]): 6.6 µM

inhibition (INH) [1]: Not Active
SMILES: COc1ccc(CCN(C)CCCC(C#N)(c2ccc(OC)c(OC)c2)C(C)C)cc1 (configuration not stated)
IC50 (BHK-21 [2]): 33.6 µM
IC50 (BHK-21 [3]): 17.2 µM

SMILES: COc1ccc(C(C#N)(CCCN(C)CCCc2cc(I)c(O)c(I)c2)C(C)C)cc1OC (configuration not stated)
IC50 (BHK-21 [2]): 33.1 µM
IC50 (BHK-21 [3]): 6 µM

SMILES: COc1ccc(C(C#N)(CCCNCCc2ccc(O)cc2)C(C)C)cc1OC (configuration not stated)
IC50 (BHK-21 [2]): ≥ 100 µM
IC50 (BHK-21 [3]): 38.1 µM
